According to article PMC9742152 (ChemMedChem, 2022):
Read-outs that look alike come from different tables or passages of the source. Values belong to the compound of their own block, whether it stands above or below them.

What was measured:
[1] = Hydrolysis in wet DMSO-d6 at 25 °C followed by 1H NMR; details: for % hydrolysed (conversion into the phenol) after 30 days: wet DMSO-d6, room temperature, water/substrate ~60:1
steroid sulfatase (STS) [2] = target: T1, steroid sulfatase (STS) (Homo sapiens, UniProt P08842); assay: In vitro cell-free sulfatase assay, JEG-3 lysate; type: biochemical
T1 sequence (P08842 22-583): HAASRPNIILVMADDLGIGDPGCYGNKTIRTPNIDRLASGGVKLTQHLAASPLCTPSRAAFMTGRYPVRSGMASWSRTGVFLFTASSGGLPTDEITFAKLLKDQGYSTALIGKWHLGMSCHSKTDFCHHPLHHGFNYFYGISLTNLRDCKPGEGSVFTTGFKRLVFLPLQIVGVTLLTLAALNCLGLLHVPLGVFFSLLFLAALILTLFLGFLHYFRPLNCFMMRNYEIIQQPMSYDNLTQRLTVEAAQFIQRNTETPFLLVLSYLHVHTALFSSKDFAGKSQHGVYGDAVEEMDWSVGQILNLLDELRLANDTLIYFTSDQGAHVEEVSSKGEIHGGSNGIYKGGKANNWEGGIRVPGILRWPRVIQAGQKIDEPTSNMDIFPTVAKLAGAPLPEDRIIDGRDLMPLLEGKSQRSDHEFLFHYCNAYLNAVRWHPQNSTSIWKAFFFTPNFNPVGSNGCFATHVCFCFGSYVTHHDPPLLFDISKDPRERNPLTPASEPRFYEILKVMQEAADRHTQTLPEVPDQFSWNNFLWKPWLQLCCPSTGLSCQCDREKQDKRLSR

steroid sulfatase (STS) [3] = target: T1, steroid sulfatase (STS); assay: In vitro whole cell sulfatase assay, intact JEG-3 cells; type: cell-based
[4] = tested on: MCF-7 breast cancer cells; assay: Anti-proliferative assay, MCF-7 cells; type: cell-based, human; details: read-out: GI50 MCF-7
Outline: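 MCF-7 cells kept at 37 °C, 5% CO2 in RPMI 1640 with 17% FBS, 2 mM L-glutamine and gentamicin, in full (not estrogen-deprived) media; seeded 5000 cells/well, grown 24 h without compound, then exposed to test compound at 10−9–10−4 M or vehicle. Cell protein measured by sulforhodamine B staining at 96 h; GI50 is the mean of two determinations.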

[5] = tested on: MDA MB-231 breast cancer cells; assay: Anti-proliferative assay, MDA MB-231 cells; type: cell-based, human; details: read-out: GI50 MDA MB-231
Outline: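 MDA MB-231 cells kept at 37 °C, 5% CO2 in RPMI-1640 with 10% FBS, penicillin and streptomycin; seeded 8000 cells/well, allowed to adhere 24 h, then given test compound or vehicle. BrdU incorporation kit assay run at 48 h; signal expressed as percent of mean control to derive GI50; experiments in triplicate, mean of three determinations.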

Bovine brain tubulin [6] = assay: Inhibition of tubulin assembly; type: biochemical; details: for IC50: read-out: Tubulin assembly IC50, 10 μM tubulin, mean ±SD
HOP-62 = assay: NCI 60-cell line assay, Lung HOP-62; type: cell-based
HCT-116 = assay: NCI 60-cell line assay, Colon HCT-116; type: cell-based
SF-539 = assay: NCI 60-cell line assay, CNS SF-539; type: cell-based; details: read-out: GI50 CNS SF-539
UACC-62 = assay: NCI 60-cell line assay, Melanoma UACC-62; type: cell-based
OVCAR-3 = assay: NCI 60-cell line assay, Ovarian OVCAR-3; type: cell-based
SN12C = assay: NCI 60-cell line assay, Renal SN12C; type: cell-based; details: read-out: GI50 Renal SN12C
NCI-60 cell line panel = assay: NCI 60-cell line assay, mean over whole panel; type: cell-based; details: for IC50: read-out: MGM (mean concentration that caused 50% growth inhibition in all 60 cell lines)
Bovine brain tubulin [7] = assay: Inhibition of [3H]colchicine binding to tubulin; details: 5 μM inhibitor, 5.0 μM [3H]colchicine, 1.0 μM tubulin, mean ±SD
[8] = cited from earlier work
[9] = wet DMSO-d6, 25 °C, 0 days, 1H NMR
[10] = wet DMSO-d6, 25 °C, 15 days, 1H NMR
[11] = wet DMSO-d6, 25 °C, 30 days, 1H NMR
[12] = MCF-7, full media, 96 h, mean of two determinations
[13] = NCI-60, mean of three determinations
[14] = Homo sapiens, HOP-62, read-out: GI50 Lung HOP-62
[15] = Homo sapiens, HCT-116, read-out: GI50 Colon HCT-116
[16] = Homo sapiens, UACC-62, read-out: GI50 Melanoma UACC-62
[17] = Homo sapiens, OVCAR-3, read-out: GI50 Ovarian OVCAR-3

SMILES: COc1cc2c(cc1O)CC[C@@H]1[C@@H]2CC[C@]2(C)[C@@H](OS(N)(=O)=O)CC[C@@H]12 [Compound 22]
- % of the compound in the reaction mixture, 0 days [1, 9]: 0%
- % of the compound in the reaction mixture, 15 days [1, 10]: 19%
- % of the compound in the reaction mixture, 30 days [1, 11]: 31%

- times more potent than 16, JEG-3 lysate assay (steroid sulfatase (STS) [2]; vs 16): about 3 times
- times more potent than 16, whole cells (steroid sulfatase (STS) [3]; vs 16): about 100 times
- % of the compound in the reaction mixture, 0 days [1, 9]: 100%
- % of the compound in the reaction mixture, 15 days [1, 10]: 24%
- % of the compound in the reaction mixture, 30 days [1, 11]: 5%
SMILES: C[C@]12CC[C@@H]3c4cc(C(F)F)c(OS(N)(=O)=O)cc4CC[C@H]3[C@@H]1CCC2=O [Compound 23, 2-difluoromethylestrone sulfamate, reference compound]

SMILES: C[C@]12CC[C@@H]3c4cc(OC(F)F)c(O)cc4CC[C@H]3[C@@H]1CCC2=O [Compound 15, 2-Difluoromethoxy-3-hydroxyestra-1,3,5(10)-trien-17-one]
- GI50 ([4]; Homo sapiens, MCF7, 96 h): > 5000 nM
- GI50 ([5]; Homo sapiens, MDA-MB-231, 48 h): > 10000 nM
- IC50 (Bovine brain tubulin [6]): > 20000 nM

SMILES: C[C@]12CC[C@@H]3c4cc(OC(F)F)c(O)cc4CC[C@H]3[C@@H]1CC[C@@H]2O [Compound 9, 2-Difluoromethoxy-3,17β-bis-hydroxyestra-1,3,5(10)-triene]
- GI50 ([4]; Homo sapiens, MCF7, 96 h): 2600 nM
- GI50 ([5]; Homo sapiens, MDA-MB-231, 48 h): 3030 nM
- IC50 (Bovine brain tubulin [6]): 12400 ± 100 nM

- GI50 [4, 12]: 280 nM
- GI50 ([5]; MDA MB-231, 48 h, mean of three determinations): 740 nM
- IC50 (Bovine brain tubulin [6]): 3900 ± 500 nM
- Colchicine binding (% Inhibition) (Bovine brain tubulin [7]): 19 ± 0.5%
- % of the compound in the reaction mixture, 0 days [1, 9]: 100%
- % of the compound in the reaction mixture, 15 days [1, 10]: 32%
- % of the compound in the reaction mixture, 30 days [1, 11]: 8%
- T1/2 of hydrolysis ([1]; wet DMSO-d6, estimated from Table 1): ~ 10 days
- % hydrolysed (conversion into the phenol) after 30 days ([1]; 30 days): 92%
SMILES: C[C@]12CC[C@@H]3c4cc(OC(F)F)c(OS(N)(=O)=O)cc4CC[C@H]3[C@@H]1CC[C@@H]2OS(N)(=O)=O [Compound 10, 2-Difluoromethoxy-3–17β-bis-sulfamoyloxyestra-1,3,5(10)-triene]
- GI50 (HOP-62; read-out: GI50 Lung HOP-62, NCI-60, mean of three determinations): 1980 nM
- GI50 (HCT-116; read-out: GI50 Colon HCT-116, NCI-60, mean of three determinations): 474 nM
- GI50 (SF-539; [13]): 266 nM
- GI50 (UACC-62; read-out: GI50 Melanoma UACC-62, NCI-60, mean of three determinations): 564 nM
- GI50 (OVCAR-3; read-out: GI50 Ovarian OVCAR-3, NCI-60, mean of three determinations): 527 nM
- GI50 (SN12C; [13]): 567 nM
- overall anti-proliferative activity in NCI 60-cell line panel (in words) (NCI-60 cell line panel; average GI50, NCI-60): sub-micromolar
- IC50 (NCI-60 cell line panel; all 60 cell lines): 661 nM
- fold less active than CA-4 in tubulin assembly (Bovine brain tubulin [6]; vs CA-4): about 3 fold

- IC50 (Bovine brain tubulin [6]): 8300 ± 800 nM
- Colchicine binding (% Inhibition) (Bovine brain tubulin [7]): 36 ± 3%
SMILES: COc1cc2c(cc1O)CC[C@@H]1[C@@H]2CC[C@]2(C)[C@@H](O)CC[C@@H]12 [Compound 1, 2-Methoxyestradiol, reference compound]
- bioavailability [8]: ~1%

SMILES: C[C@]12CC[C@@H]3c4cc(OC(F)F)c(OS(N)(=O)=O)cc4CC[C@H]3[C@@H]1CCC2=O [Compound 16, 2-Difluoromethoxy-3-sulfamoyloxyestra-1,3,5(10)-trien-17-one]
- GI50 ([4]; Homo sapiens, MCF7, 96 h): 580 nM
- GI50 ([5]; Homo sapiens, MDA-MB-231, 48 h): 990 nM
- IC50 (Bovine brain tubulin [6]): 4300 ± 200 nM
- Colchicine binding (% Inhibition) (Bovine brain tubulin [7]): 32 ± 4%
- IC50 (steroid sulfatase (STS) [2]): 56 nM
- IC50 (steroid sulfatase (STS) [3]): 5.6 nM

SMILES: COc1cc2c(cc1OS(N)(=O)=O)CC[C@@H]1[C@@H]2CC[C@]2(C)[C@@H](OS(N)(=O)=O)CC[C@@H]12 [Compound 4, 2-methoxyestradiol-3,17-O,O-bissulfamate, reference compound]
- GI50 [4, 12]: 520 nM
- IC50 (Bovine brain tubulin [6]): 2300 ± 100 nM
- Colchicine binding (% Inhibition) (Bovine brain tubulin [7]): 33 ± 3%
- bioavailability [8]: ~85%
- % of the compound in the reaction mixture, 0 days [1]: 100%
- % of the compound in the reaction mixture, 15 days [1]: 81%
- % of the compound in the reaction mixture, 30 days [1]: 69%
- % hydrolysed (conversion into the phenol) after 30 days ([1]; 30 days): 31%

SMILES: C[C@]12CC[C@@H]3c4cc(OC(F)F)c(O)cc4CC[C@H]3[C@@H]1CC[C@@H]2OS(N)(=O)=O [Compound 11, 2-Difluoromethoxy-3-hydroxy-17β-sulfamoyloxyestra-1,3,5(10)-triene]
- GI50 ([4]; Homo sapiens, MCF7, 96 h): > 5000 nM
- GI50 ([5]; Homo sapiens, MDA-MB-231, 48 h): > 10000 nM
- GI50 (HOP-62; [14]): 648 nM
- GI50 (HCT-116; [15]): 375 nM
- GI50 (SF-539; Homo sapiens): 427 nM
- GI50 (UACC-62; [16]): 460 nM
- GI50 (OVCAR-3; [17]): 383 nM
- GI50 (SN12C; Homo sapiens, SN12C): 1220 nM
- IC50 (NCI-60 cell line panel; 60 cell): 813 nM
- IC50 (Bovine brain tubulin [6]): > 20000 nM
- IC50 (steroid sulfatase (STS) [2]): > 5000 nM
- STS inhibition in JEG-3 lysate (in words) (steroid sulfatase (STS) [2]; JEG-3 lysate): inactive
- % of the compound in the reaction mixture, 0 days [1, 9]: 0%
- % of the compound in the reaction mixture, 15 days [1, 10]: 68%
- % of the compound in the reaction mixture, 30 days [1, 11]: 92%

SMILES: C[C@]12CC[C@@H]3c4cc(OC(F)F)c(OS(N)(=O)=O)cc4CC[C@H]3[C@@H]1CC[C@@H]2O [Compound 12, 2-Difluoromethoxy-3-sulfamoyloxy-17β-hydroxyestra-1,3,5(10)-triene]
- GI50 ([4]; Homo sapiens, MCF7, 96 h): 1100 nM
- GI50 ([5]; Homo sapiens, MDA-MB-231, 48 h): 1110 nM
- GI50 (HOP-62; [14]): 634 nM
- GI50 (HCT-116; [15]): 406 nM
- GI50 (SF-539; Homo sapiens): 313 nM
- GI50 (UACC-62; [16]): 498 nM
- GI50 (OVCAR-3; [17]): 386 nM
- GI50 (SN12C; Homo sapiens, SN12C): 692 nM
- IC50 (NCI-60 cell line panel; 60 cell): 646 nM
- IC50 (Bovine brain tubulin [6]): 6600 ± 700 nM
- Colchicine binding (% Inhibition) (Bovine brain tubulin [7]): 22 ± 1%
- IC50 (steroid sulfatase (STS) [2]): 75 nM
- IC50 (steroid sulfatase (STS) [3]): 18.6 nM

SMILES: COc1ccc(/C=C\c2cc(OC)c(OC)c(OC)c2)cc1O [CA-4, combretastatin A-4, reference compound]
- Colchicine binding (% Inhibition) (Bovine brain tubulin [7]): 98 ± 1%
